Reference: article PMC10238246 (Medicinal Chemistry Research, 2023)

Experiments:
[1] = system: mouse formalin model; assay: mouse formalin model of acute and persistent pain; type: in vivo; conditions: 200 mg/kg i.p., positive control
Procedure, shortened: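 Mouse formalin model: test compounds given s.c. (10, 30, 60 mg/kg) or i.p. (30 mg/kg) to maximise exposure. The positive control was a reference analgesic at 200 mg/kg i.p. Formalin-induced flinches were counted over 65 min. Plasma and brain levels were sampled at study end (~90 min post-dose), and free plasma level was estimated from plasma protein binding.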

[2] = system: mouse rotarod assay; assay: mouse rotarod assay; type: in vivo; conditions: dose of 200 mg/kg

NCC1(CC(=O)O)CCCCC1 [Gabapentin]
efficacy in the formalin model (number of flinches) [1]: Efficacy was seen | behavioral side effects [2]: behavioral side effects (i.e., sedation)
